Reference: ChEMBL document CHEMBL4257443, “The discovery of a potent Nav1.3 inhibitor with good oral pharmacokinetics” (Medchemcomm, 2017)
The source made the active and inactive calls. The calls are words filed in the database; no cut-off is given here.

Tests used:
Rattus norvegicus [1] = experiment: Prodrug conversion in po dosed rat assessed as formation of N-(3-chloro-4-(trifluoromethoxy)benzyl)-3-fluoro-4-(N-thiazol-2-ylsulfamoyl)benzamide; assay type: ADME, organism-based; details: in vivo
Cynomolgus monkey [2] = experiment: Toxicity in cynomolgus monkey assessed as change in heart rate at 30 mg/kg; assay type: organism-based, Macaca fascicularis; details: in vivo
Cynomolgus monkey [3] = experiment: Toxicity in cynomolgus monkey assessed as change in systolic blood pressure at 30 mg/kg; assay type: organism-based, Macaca fascicularis; details: in vivo
Cynomolgus monkey [4] = experiment: Toxicity in cynomolgus monkey assessed as change in diastolic blood pressure at 30 mg/kg; assay type: organism-based, Macaca fascicularis; details: in vivo
Cynomolgus monkey [5] = experiment: Toxicity in cynomolgus monkey assessed as effect on ECG parameters at 30 mg/kg; assay type: organism-based, Macaca fascicularis; details: in vivo
Cynomolgus monkey [6] = experiment: Toxicity in cynomolgus monkey assessed as change in left ventricular pressure parameters at 30 mg/kg; assay type: organism-based, Macaca fascicularis; details: in vivo
Rattus norvegicus [7] = experiment: Antipain activity in tibial nerve transection surgery model of rat assessed as reduction of noxious pinch evoked activity at 3 to 10 mg/kg administered as iv bolus dose measured every 15 mins for 30 mins; assay type: functional, organism-based
Outline: (§1)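 Rats had tibial nerve transection 2–3 weeks before recording. Under isoflurane anaesthesia (5% in O2) in a stereotaxic frame, body temperature was held at 37 °C and L4-5 spinal segments were exposed by laminectomy. After stable baseline responses, compound was given as an IV bolus, with effects assessed every 15 min for up to 30 min per dose. Treatment was randomised and blinded, and dry blood spots were taken for plasma exposure.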

Rattus norvegicus [8] = experiment: Antipain activity in tibial nerve transection surgery model of rat assessed as reduction of innocuous brush evoked activity at 3 to 10 mg/kg administered as iv bolus dose measured every 15 mins for 30 mins; assay type: functional, organism-based; outline: as §1
Rattus norvegicus [9] = experiment: Antipain activity in tibial nerve transection surgery model of rat assessed as reduction of mechanical punctate stimuli evoked activity at 3 to 10 mg/kg administered as iv bolus dose measured every 15 mins for 30 mins; assay type: functional, organism-based; outline: as §1
Rattus norvegicus [10] = experiment: Antipain activity in tibial nerve transection surgery model of rat assessed as reduction of heat evoked activity at 3 to 10 mg/kg administered as iv bolus dose measured every 15 mins for 30 mins; assay type: functional, organism-based; outline: as §1

Drug metabolism (Rattus norvegicus [1]): Metabolite_Detected
Compound: O=C(NCc1ccc(OC(F)(F)F)c(Cl)c1)c1ccc(S(=O)(=O)/N=c2\sccn2COP(=O)(O)O)c(F)c1
Activity (Cynomolgus monkey [2]): Non-Toxic
Activity (Cynomolgus monkey [3]): Non-Toxic
Activity (Cynomolgus monkey [4]): Non-Toxic
Activity (Cynomolgus monkey [5]): Non-Toxic
Activity (Cynomolgus monkey [6]): Non-Toxic
Activity (Rattus norvegicus [7]): Active
Activity (Rattus norvegicus [8]): inactive
Activity (Rattus norvegicus [9]): inactive
Activity (Rattus norvegicus [10]): inactive
